Test results: ChEMBL document CHEMBL1156886, “Exploring epidermal growth factor receptor (EGFR) inhibitor features: the role of fused dioxygenated rings on the quinazoline scaffold” (J Med Chem, 2010)
Activity calls are given as the source filed them. The rule behind the calls is not given here.

Experiments:
Type in all cases: functional, cell-based
A-431 [1] = test: Cytotoxicity against human A431 cells after 72 hrs by MTT assay; details: A-431, 72 h
Outline: (§1)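 MTT proliferation assay after 72 h continuous compound exposure in A431 (EGFR-overexpressing) and NIH3T3 (not expressing EGFR) cells. Highest concentration tested 10 μM, limited by precipitation in culture medium. IC50 not derived when inhibition stayed below 50% at 10 μM. Values are mean ± SD of at least three independent experiments.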

NIH3T3 = test: Cytotoxicity against mouse NIH/3T3 cells after 72 hrs by MTT assay; details: NIH3T3, 72 h; outline: as §1
A-431 [2] = test: Antiproliferative activity against human A431 cells assessed as cell growth at 10 uM pretreated for 24 hrs measured after 68 hrs of drug removel by MTT assay
A-431 [3] = test: Antiproliferative activity against exogenous EGF-induced human A431 cell growth at 0.1 uM pretreated for 24 hrs measured after 72 hrs of drug removel by MTT assay

Compound	IC50 (A-431 [1]) [µM]	IC50 (NIH3T3) [µM]	Activity (A-431 [2])	Activity (A-431 [3])
Fc1cc(Br)ccc1Nc1ncnc2cc3c(cc12)OCCCO3	> 10	–	–	–
Brc1cccc(Nc2ncnc3cc4c(cc23)OCO4)c1	7.16	> 10	Active	–
FC(F)(F)c1cccc(Nc2ncnc3cc4c(cc23)OCCCO4)c1	4.73	> 10	Active	–
Cc1cccc(Nc2ncnc3cc4c(cc23)OCCO4)c1	0.67	5.8	Active	–
COc1cc2ncnc(Nc3cccc(Br)c3)c2cc1OC	–	> 10	Active	inactive
Cc1cccc(Nc2ncnc3cc4c(cc23)OCO4)c1	6.69	> 10	Active	–
Fc1cc(Br)ccc1Nc1ncnc2cc3c(cc12)OCCO3	6.28	5.4	Active	–
Cc1cccc(Nc2ncnc3cc4c(cc23)OCCCO4)c1	6.29	> 10	Active	–
Fc1ccc(Nc2ncnc3cc4c(cc23)OCO4)cc1Cl	> 10	–	–	–
Brc1cccc(Nc2ncnc3cc4c(cc23)OCCCO4)c1	8.17	> 10	Active	–
Fc1ccc(Nc2ncnc3cc4c(cc23)OCCO4)cc1Cl	> 10	–	–	–
FC(F)(F)c1cccc(Nc2ncnc3cc4c(cc23)OCCO4)c1	0.77	7.1	Active	–
Fc1ccc(Nc2ncnc3cc4c(cc23)OCCCO4)cc1Cl	7.13	> 10	Active	–
Brc1cccc(Nc2ncnc3cc4c(cc23)OCCO4)c1	0.75	> 10	Active	–
FC(F)(F)c1cccc(Nc2ncnc3cc4c(cc23)OCO4)c1	8.46	> 10	Active	–
Fc1cc(Br)ccc1Nc1ncnc2cc3c(cc12)OCO3	> 10	–	–	–
